LEDGF integ inh: blockers of LEDGF/p75-dependent integrase strand transfer – biochemical, TR-FRET, high throughput, primary screen; HIV-1 integrase (with human LEDGF/p75); TR-FRET IN-LEDGF/p75 DNA integration, Eu/Cy5; inhibition, % at 3.7 µM; hit rate 0.64% among 370,000;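 active means inhibition above the screen-wide mean plus 3 SD, cut at about 13% in these data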;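 further: signal is the Cy5 over europium emission ratio at 671 and 618 nm; 0% = plate median of compound wells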
CASP6 VEID inh: human caspase-6 inhibitors, primary screen, biochemical, VEID-R110 fluorescence, single point, set 2 | P55212 | purified caspase-6, Z-VEID-R110 cleavage fluorescence | inhibition, % at 12.5 µM | hit rate 0.53% among 350,000;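 active means mean inhibition across replicates at least about 35%, with every replicate also reaching that limit, limit read from the data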;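 further: 0% = median of neutral control wells and 100% = no fluorescence left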
NSD2 HMT inh: NSD2 histone methyltransferase inhibitors, primary screen, biochemical, AlphaScreen, single concentration, set 2. inhibition, % at 12.5 µM. hit rate 0.54% among 310,000. NSD2 peptide methylation, 120 min. Histone-lysine N-methyltransferase NSD2 (Homo sapiens), O96028; in the data active means inhibition above about 50%
UCH37 DUB inh: inhibitors of human UCH37 deubiquitinase, primary screen, biochemical, Ub-AMC cleavage, fluorescence. purified proteasome/UCH37. inhibition, % (concentration not given with the values). hit rate 0.33% among 330,000;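 active means mean inhibition over replicate wells above about 20%, limit read from the data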;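 further: 0% = compound-free wells with enzyme and 100% = wells lacking proteasome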
Target sequence (Q9Y5K5 whole entry, looked up): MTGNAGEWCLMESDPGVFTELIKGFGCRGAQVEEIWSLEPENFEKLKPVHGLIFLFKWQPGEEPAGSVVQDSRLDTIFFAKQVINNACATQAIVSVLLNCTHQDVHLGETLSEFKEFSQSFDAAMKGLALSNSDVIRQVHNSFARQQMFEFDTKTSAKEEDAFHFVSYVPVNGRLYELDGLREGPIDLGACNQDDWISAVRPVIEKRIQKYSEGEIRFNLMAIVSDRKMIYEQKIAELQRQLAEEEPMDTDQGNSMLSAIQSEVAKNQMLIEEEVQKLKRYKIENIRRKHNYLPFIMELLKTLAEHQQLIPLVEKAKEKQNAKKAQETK
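Reagent: Ub-AMC substrate; assay system: Proteasome-associated human UCH37 deubiquitinase; controls: no-proteasome and no-compound wells; read-out: % inhibition of Ub-AMC cleavage fluorescence; timing: 30 min preincubation with enzyme, 25 min cleavage at room temperature; signal: AMC fluorescence from Ub-AMC cleavage, excitation 355 nm, emission 460 nm; buffer or medium: Tris-HCl pH 7.4 plus ovalbumin, ATP-MgCl2, DTT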
TDP2 inh: human TDP2 enzyme inhibitors, primary screen, biochemical, epi absorbance, recombinant enzyme | inhibition, % at 12.8 µM | Tyrosyl-DNA phosphodiesterase 2 (Homo sapiens), O95551 | hit rate 0.34% among 370,000 | T5PNP hydrolysis, p-nitrophenol absorbance 415 nm;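 active means inhibition above the mean of all tested compounds plus 3 SD, set per campaign, cut at about 25% in these data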;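 further: 0% = DMSO with enzyme and 100% = buffer with substrate but no TDP2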
Target sequence (O95551 whole entry, looked up): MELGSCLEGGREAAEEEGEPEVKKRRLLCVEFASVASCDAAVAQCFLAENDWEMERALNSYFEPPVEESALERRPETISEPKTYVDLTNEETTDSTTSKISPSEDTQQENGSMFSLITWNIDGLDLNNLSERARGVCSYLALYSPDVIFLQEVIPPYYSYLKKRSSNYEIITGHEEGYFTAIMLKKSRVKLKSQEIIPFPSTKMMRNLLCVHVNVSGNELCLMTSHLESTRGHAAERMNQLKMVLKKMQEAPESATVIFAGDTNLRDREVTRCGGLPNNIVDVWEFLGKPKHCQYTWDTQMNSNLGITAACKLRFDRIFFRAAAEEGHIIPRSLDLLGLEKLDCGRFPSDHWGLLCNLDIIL
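Material: recombinant human TDP2; quantity: TDP2 enzyme at 120 nM final; medium: Tris-HCl pH 7.5 with MgCl2; compound: single concentration, 12.8 µM nominal, with 1% DMSO; incubation: 2 h enzyme incubation at 37 °C; signal: epi absorbance; measure: percent inhibition; benchmarks: high control without enzyme, low control DMSO plus TDP2; repeats: singlicate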
* = called active by the depositor; · = not tested or not shown. Most compounds without a hit are left out; they make up all but 1.3% or so of the library.

SMILES | LEDGF integ inh | CASP6 VEID inh | NSD2 HMT inh | UCH37 DUB inh | TDP2 inh
CN(C)C=NN(C)c1ncccc1[N+](=O)[O-] | · | · | · | 5.2 | ·
COCCn1cnc2c(c1=O)c1nc3ccccc3nc1n2N=Cc1cccc(OC)c1 | · | · | · | 1.7 | ·
COc1ccc(C=NNC(=O)c2cccc(OC(F)(F)C(F)F)c2)cc1O | · | · | · | 2.2 | ·
Cc1ccc(NC(=O)CC2S/C(=N/N=C\C=C\c3ccccc3)NC2=O)cc1Cl (configuration not stated) | · | · | · | 6.1 | ·
O=C1NC(c2cccc3ccccc23)Nc2ccccc21 (configuration not stated) | 7.2 | -0.1 | 2.0 | · | 3.5
CC1=C(C#N)C(=O)NC(=O)/C1=C\c1ccc(-c2cc(C)c(C)cc2[N+](=O)[O-])o1 | 6.1 | · | · | 20.4* | 21.6
N#CC(=C(O)CN1CCOCC1)c1nc(-c2ccccc2)cs1 | · | · | · | 4.1 | ·
Cc1ccc(S(=O)(=O)Oc2ccc(C=NNC(=O)c3cccnc3)cc2)cc1 | · | · | · | 1.5 | ·
CCOC(=O)C(=NNc1cc(Cl)ccc1Cl)N1CCN(C)CC1 | · | · | · | 5.4 | ·
CCOC(=O)N(O)c1ccc(C=Cc2ccccc2)cc1 | 7.5 | 67.4* | · | · | -1.4
Cc1cc([N+](=O)[O-])c(C)cc1-c1ccc(C=NNC(=O)Cn2nnnc2N)o1 | · | · | · | 3.1 | ·
COc1ccc(C2/C(=C(/O)c3ccc4c(c3)CC(C)O4)C(=O)C(=O)N2CCN2CCOCC2)cc1 (configuration not stated) | 0.0 | · | -4.6 | 4.3 | 11.2
CCOc1ccc(OCCCC(=O)N2CCN(S(=O)(=O)c3ccc(Cl)cc3)CC2)cc1 | 31.5* | -4.3 | 16.1 | 5.0 | 1.5
CCCCC1S/C(=N/N=Cc2ccco2)NC1=O (configuration not stated) | · | · | · | 5.3 | ·
Cc1cccc(C(=O)Nc2cccc(NC(=O)c3ccccc3)c2)c1 | 4.7 | 54.3* | 0.5 | 0.5 | -14.3
Cc1nn(C(=O)CN2C(=O)c3ccccc3C2=O)c(C)c1Br | -2.7 | · | -1.2 | 27.9* | -2.1
N#CC1(NC(=O)CSc2nnc(COc3ccccc3F)n2N)CCCCC1 | -2.1 | 71.9* | -2.1 | 0.5 | -8.9
COC(=O)C1=C(C(=O)OC)[C@@H]2N(C)c3ccc(OC)cc3[C@@]23C[C@@H](C(=O)OC)N(C(=O)c2cccs2)C3=N1 | · | · | · | 41.9* | ·
Cn1c(N=Nc2ccccc2)nc2ccccc21 | 12.2 | 39.1* | 7.7 | 5.5 | -11.8
Cc1ccc2nc(SCC(=O)NC3CCS(=O)(=O)C3)[nH]c2c1 (configuration not stated) | 3.1 | 3.5 | -0.3 | -3.5 | -7.8
Cc1oc2c(cc(NS(=O)(=O)c3ccc(F)cc3)c3ccccc32)c1C(=O)O | 1.5 | · | 6.8 | 3.3 | 9.3
COc1ccc(N2CCN(C(=NS(=O)(=O)c3ccccc3)Nc3nc(C)cc(C)n3)CC2)cc1 | · | · | · | 1.3 | ·
O=C(CSc1cccc[n+]1[O-])Nc1ccc(Cl)cc1F | 5.2 | 37.3* | 1.6 | 2.3 | -1.1
Cc1ccccc1S(=O)(=O)N1[C@@H]2CNC[C@H]1[C@@H]2c1ccc(-c2ccc(C#N)cc2)cc1 | · | 40.2* | · | · | ·
COc1ccc(N2CCN(C(=O)CCNS(=O)(=O)c3ccc(C)cc3)CC2)cc1 | 0.0 | 35.9* | 3.0 | 2.9 | 12.7
SMILES | LEDGF integ inh | CASP6 VEID inh | NSD2 HMT inh | UCH37 DUB inh | TDP2 inh
CC(=NNC(=O)C1CCCN(S(=O)(=O)c2ccccc2)C1)c1cccnc1 (configuration not stated) | · | · | · | 2.0 | ·
O=C(NN=Cc1ccc(OC(=O)c2ccccc2Cl)cc1)c1ccc(O)cc1 | · | · | · | 2.9 | ·
Cc1ccc(OCC(=O)c2c(N)n(C)c(=O)n(C)c2=O)c([N+](=O)[O-])n1 | 12.4 | 35.1* | 15.7 | 7.7 | -4.5
COc1ccc(S(=O)(=O)n2cnc3ccccc32)cc1OC | 4.1 | 61.7* | -0.8 | 6.0 | 11.3
CCOC(=O)[C@]12CCCC=C1N(Cc1ccco1)C(=O)[C@H](CC(=O)NCCCOC)C2 | -5.3 | -2.5 | · | · | 6.0
COc1ccc(/C=C(/NC(=O)c2ccccc2)C(=O)NN=Cc2ccncc2)cc1 | · | · | · | 9.3 | ·
S=c1[nH]c2cc(Cl)c3cccnc3c2o1 | 3.9 | 51.5* | 4.6 | · | 5.5
COc1ccc(C(=O)Oc2ccc(C=NNC(=O)Cc3ccc([N+](=O)[O-])cc3)cc2)cc1 | · | · | · | -0.9 | ·
COc1ccc(C=Nn2c(=O)[nH]c3c([nH]c4ccc(F)cc43)c2=O)cc1CN1CCCCC1 | · | · | · | -2.6 | ·
CC(=O)NC1C(=O)N(CCc2ccccc2)c2ccc(Br)cc21 (configuration not stated) | 6.2 | -0.4 | -2.9 | · | -3.6
COc1ccc(-c2cc(C(=O)NC(Cc3cc4ccccc4[nH]3)C(=O)O)c(C)o2)cc1OC (configuration not stated) | 0.1 | 47.7* | · | 1.6 | -4.6
Cc1ccccc1OCC(=O)NN=Cc1ccc(N2CCOCC2)o1 | · | · | · | -3.4 | ·
COc1ccc(N(C(=O)c2snc(C(N)=O)c2N)C(C(=O)NC2CCCC2)c2ccco2)c(OC)c1 (configuration not stated) | -2.3 | 62.8* | 4.8 | -9.8 | -6.0
O=C1C(Cl)=C(NCCCN2CCOCC2)C(=O)c2ccccc21 | 3.8 | 19.4 | 9.1 | 17.4 | 7.4
CCN(CC)c1ccc(/C=C/c2ccc3ccc(OC)cc3[n+]2CC)cc1 | 2.7 | 2.0 | 75.5* | 3.7 | -2.0
CCCCCCN1C=CC(=C/C=C(\C#N)C(=O)OCC)C=C1 | -5.0 | · | 1.5 | 21.0* | -6.8
O=C1NN(c2ccccc2)C(=O)/C1=C/c1ccc(-c2ccc(Cl)c(C(=O)O)c2)o1 | 4.7 | 54.6* | 23.5 | 2.1 | -7.1
COCCN(C(=O)c1cc2c(s1)CCC2)c1c(N)n(CC(C)C)c(=O)[nH]c1=O | -1.7 | 52.3* | 0.9 | 5.5 | 5.6
Cc1ccc([N+](=O)[O-])cc1NC(=O)C(C)N1CCCCC1 (configuration not stated) | 0.6 | 40.0* | -0.9 | 0.3 | -8.0
O=C(COC(=O)Cc1cccc(C(F)(F)F)c1)NCc1ccco1 | 10.8 | 58.2* | -0.8 | -0.1 | -3.8

Screening data deposited in PubChem BioAssay by several laboratories.
